From ChEMBL document CHEMBL3877298, “Discovery of benzimidazole derivatives as modulators of mitochondrial function: A potential treatment for Alzheimer's disease” (Eur J Med Chem, 2017)

Experiments:
[1] = molecular target: Translocator protein (Mus musculus) (UniProt P50637); assay: Inhibition of TSPO in mouse HT22 cells assessed as protection against amyloid beta (1 to 42)-induced mitochondrial membrane potential loss by measuring recovery of mitochondrial membrane potential at 5 uM preincubated for 10 mins followed by amyloid beta (1 to 42) addition measured every 1 hr for 3 hrs by JC1 staining based fluorescence assay relative to control; format: cell-based; parameters: scale not given: the % may be the effect or the level left; settings: HT-22
In short: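 HT22 cells at 30,000 per well were loaded with 7.5 µM JC-1 in phenol red-free Opti-MEM for 1 h 15 min at 37 °C, then washed. Cells were treated with compound (5 µM) and Aβ1-42 (5 µM); vehicle wells received DMSO. Green (485/535) and red (560/595) fluorescence were read hourly for 3 h. Recovery was normalised between Aβ-damaged (0%) and normal (100%) ratio.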

[2] = molecular target: Translocator protein (Mus musculus) (UniProt P50637); assay: Inhibition of TSPO in mouse HT22 cells assessed as protection against amyloid beta (1 to 42)-induced mitochondrial membrane potential loss by measuring recovery of ATP production at 5 uM preincubated for 10 mins followed by amyloid beta (1 to 42) addition measured after 7 hrs by luciferase reporter gene assay relative to control; format: cell-based; parameters: scale not given: the % may be the effect or the level left; settings: HT-22
In short: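 HT22 cells at 7000 per well were given compound (5 µM) for 10 min at 37 °C, then Aβ1-42 (5 µM) or DMSO vehicle, and incubated 7 h. Cells were washed, lysed in 1% Triton X-100, and protein-equalised by BCA. ATP was measured by luciferin/luciferase luminescence and normalised to vehicle.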

[3] = molecular target: Translocator protein (Mus musculus) (UniProt P50637); assay: Inhibition of TSPO in mouse HT22 cells assessed as inhibition of amyloid beta (1 to 42)-induced toxicity at 5 uM after 24 hrs by MTT assay relative to control; format: cell-based; settings: HT-22
In short: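 HT22 cells at 5000 per well were treated with compound (5 µM), with or without Aβ1-42 (5 µM), for 24 h at 37 °C. MTT was added for 2 h, then solubilising solution (10% Triton X-100 in isopropanol with 0.1 M HCl) for 2 h more. Absorbance read at 560 nm; % inhibition normalised to vehicle, and viability taken from compound-only wells.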

CYP1A2 = molecular target: T1, CYP1A2 (Homo sapiens, UniProt P05177); assay: Inhibition of recombinant human CYP1A2 expressed in baculosomes coexpressing rabbit NADPH-P450 reudctase assessed as residual activity at 10 uM preincubated for 5 mins followed by substrate and NADP+ addition measured after 20 mins by fluorescence assay relative to control; format: ADME; settings: read-out: Activity
T1 sequence (P05177 whole entry): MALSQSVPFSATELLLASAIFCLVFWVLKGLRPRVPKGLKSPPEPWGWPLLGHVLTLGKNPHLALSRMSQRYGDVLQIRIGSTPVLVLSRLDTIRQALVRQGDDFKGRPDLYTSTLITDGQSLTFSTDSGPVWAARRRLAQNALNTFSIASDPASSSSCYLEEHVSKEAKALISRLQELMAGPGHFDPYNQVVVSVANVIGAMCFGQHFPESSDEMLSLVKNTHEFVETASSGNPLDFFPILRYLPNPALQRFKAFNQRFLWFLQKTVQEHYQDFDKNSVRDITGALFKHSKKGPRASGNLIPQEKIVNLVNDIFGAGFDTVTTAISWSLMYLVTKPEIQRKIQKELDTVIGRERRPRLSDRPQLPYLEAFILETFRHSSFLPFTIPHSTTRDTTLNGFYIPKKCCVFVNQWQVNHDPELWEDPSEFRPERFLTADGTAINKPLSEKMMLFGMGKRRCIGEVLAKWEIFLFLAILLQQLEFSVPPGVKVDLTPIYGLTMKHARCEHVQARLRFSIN
In short: (§1)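 Vivid CYP450 kit: recombinant human CYP isozyme in Baculosomes with rabbit NADPH-P450 reductase, plus regeneration system (3.3 mM glucose-6-phosphate, 0.3 U/mL G6PDH in 100 mM potassium phosphate, pH 8.0). Mixture preincubated with sample for 5 min at 37 °C. Vivid substrate and 0.1 mM NADP+ were then added, and remaining activity read by fluorescence after 20 min.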

CYP2D6 = CYP2D6 (Homo sapiens, UniProt P10635); assay: Inhibition of recombinant human CYP2D6 expressed in baculosomes coexpressing rabbit NADPH-P450 reudctase assessed as residual activity at 10 uM preincubated for 5 mins followed by substrate and NADP+ addition measured after 20 mins by fluorescence assay relative to control; format: ADME; settings: read-out: Activity; in short: as §1
CYP3A4 = CYP3A4 (Homo sapiens, UniProt P08684); assay: Inhibition of recombinant human CYP3A4 expressed in baculosomes coexpressing rabbit NADPH-P450 reudctase assessed as residual activity at 10 uM preincubated for 5 mins followed by substrate and NADP+ addition measured after 20 mins by fluorescence assay relative to control; format: ADME; settings: read-out: Activity; in short: as §1
Mus musculus = assay: Reversal of coginitive deficit in double APP/PS1 transgenic Alzheimer's disease mouse model assessed as increase in freezing response at 30 mg/kg, po daily for 1 month by contextual fear conditioning test; format: functional
[4] = Auc (0 to infinity) in Sprague-Dawley rat at 10 mg/kg, iv by LC-MS/MS analysis; format: ADME, organism-based; parameters: dose 10 mg/kg, time infinity, route intravenous; settings: in vivo
In short: (§2)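 Male SD rats, 8 weeks old, given 10 mg/kg intravenously (n = 4). Plasma mixed with carbamazepine internal standard in acetonitrile, vortexed, centrifuged at 10,000×g, and the supernatant analysed by LC-MS/MS. Parameters reported as mean ± SD.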

[5] = AUClast in Sprague-Dawley rat at 10 mg/kg, iv by LC-MS/MS analysis; format: ADME, organism-based; parameters: dose 10 mg/kg, route intravenous, time 0 - last; settings: in vivo; in short: as §2
[6] = Terminal half life in Sprague-Dawley rat at 10 mg/kg, iv by LC-MS/MS analysis; format: ADME, organism-based; settings: in vivo, read-out: beta t1/2; in short: as §2
[7] = Terminal half life in Sprague-Dawley rat at 10 mg/kg, po by LC-MS/MS analysis; format: ADME, organism-based; settings: in vivo, read-out: beta t1/2
In short: (§3)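 Male SD rats, 8 weeks old, acclimatised at least 1 week; compound dissolved at 10 mg/2 mL in N-methyl-2-pyrrolidone/Tween80/water (1:2:7) by 5 min sonication, given 10 mg/kg by oral gavage at 2 mL/kg (n = 5). Heart-puncture blood drawn at 30 min and 3 h, plasma spun and stored at -70 °C. Samples mixed with carbamazepine internal standard in acetonitrile and assayed by LC-MS/MS.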

[8] = Cmax in Sprague-Dawley rat at 10 mg/kg, po by LC-MS/MS analysis; format: ADME, organism-based; parameters: dose 10 mg/kg, route oral; settings: in vivo; in short: as §3
[9] = Tmax in Sprague-Dawley rat at 10 mg/kg, po by LC-MS/MS analysis; format: ADME, organism-based; settings: in vivo; in short: as §3
[10] = MRT in Sprague-Dawley rat at 10 mg/kg, iv by LC-MS/MS analysis; format: ADME, organism-based; settings: in vivo; in short: as §2
[11] = Drug excretion in Sprague-Dawley rat at 10 mg/kg, iv by LC-MS/MS analysis; format: ADME, organism-based; settings: in vivo, read-out: Drug excretion
[12] = Ratio of drug level in brain to plasma in Sprague-Dawley rat at 10 mg/kg, iv at 2 hrs post dose by LC-MS/MS analysis; format: ADME, organism-based; settings: brain and plasma, read-out: BPR
In short: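 After intravenous dosing at 10 mg/kg in male SD rats, brain and plasma were sampled at 2 h. Each was mixed with carbamazepine internal standard in acetonitrile and analysed by LC-MS/MS.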

[13] = Ratio of drug level in brain to plasma in Sprague-Dawley rat at 10 mg/kg, po at 2 hrs post dose by LC-MS/MS analysis; format: ADME, organism-based; settings: brain and plasma, read-out: BPR

Translocator protein (Mus musculus), sequence (P50637 whole entry, looked up): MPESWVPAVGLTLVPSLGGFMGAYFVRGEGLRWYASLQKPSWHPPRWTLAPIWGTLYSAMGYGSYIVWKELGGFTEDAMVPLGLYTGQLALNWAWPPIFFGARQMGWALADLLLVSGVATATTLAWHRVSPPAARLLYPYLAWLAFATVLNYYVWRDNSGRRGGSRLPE
CYP3A4, sequence (P08684 whole entry): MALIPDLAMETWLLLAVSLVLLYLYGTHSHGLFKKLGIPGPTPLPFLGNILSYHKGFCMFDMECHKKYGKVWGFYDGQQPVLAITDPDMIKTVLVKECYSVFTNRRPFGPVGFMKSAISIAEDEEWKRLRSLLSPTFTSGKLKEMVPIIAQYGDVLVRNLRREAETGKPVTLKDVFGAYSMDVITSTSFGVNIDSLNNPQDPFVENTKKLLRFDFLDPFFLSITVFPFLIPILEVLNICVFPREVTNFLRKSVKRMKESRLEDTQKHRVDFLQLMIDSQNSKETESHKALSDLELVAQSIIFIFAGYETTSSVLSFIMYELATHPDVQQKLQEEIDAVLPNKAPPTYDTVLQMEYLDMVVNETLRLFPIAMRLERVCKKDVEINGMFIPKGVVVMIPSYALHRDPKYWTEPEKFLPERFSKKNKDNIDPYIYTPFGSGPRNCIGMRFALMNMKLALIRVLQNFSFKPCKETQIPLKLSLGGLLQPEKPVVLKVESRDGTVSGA
CYP2D6, sequence (P10635 whole entry): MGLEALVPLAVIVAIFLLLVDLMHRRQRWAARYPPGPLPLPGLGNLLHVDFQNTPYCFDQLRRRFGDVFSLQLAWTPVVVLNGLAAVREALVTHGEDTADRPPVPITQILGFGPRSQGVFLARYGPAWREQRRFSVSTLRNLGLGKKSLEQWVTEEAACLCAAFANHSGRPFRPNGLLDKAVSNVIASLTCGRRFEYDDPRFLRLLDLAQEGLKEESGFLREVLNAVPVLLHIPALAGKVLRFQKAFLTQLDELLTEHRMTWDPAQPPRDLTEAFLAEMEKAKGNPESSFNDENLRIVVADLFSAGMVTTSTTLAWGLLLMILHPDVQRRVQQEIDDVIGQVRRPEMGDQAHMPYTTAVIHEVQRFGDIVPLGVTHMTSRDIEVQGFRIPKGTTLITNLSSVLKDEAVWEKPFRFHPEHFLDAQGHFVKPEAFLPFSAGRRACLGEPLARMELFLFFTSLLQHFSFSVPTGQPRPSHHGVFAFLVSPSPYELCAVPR

In the case of `Cc1ccc(C(C)C)cc1NC(=O)Cn1c(Cc2c(Cl)cccc2Cl)nc2ccccc21`, the Activity [1] is reported as 74%, the Activity [2] is reported as 95% and the inhibition [3] is reported as 30%. The activity at 20 min, 10 µM (CYP1A2) was 108%, the activity at 20 min, 10 µM (CYP2D6) was 140% and the activity at 20 min, 10 µM (CYP3A4) was 224%. It also gave an Activity (Mus musculus) of 12%, an AUC(0-inf) [4] of 1850 ng·h/mL and an AUC(0-t) [5] of 1750 ng·h/mL. It also gave a half-life [6] of 2.62 h, a half-life [7] of 1.49 h and a Cmax [8] of 70 ng/mL. The Tmax [9] was 0.55 h, the MRT [10] was 1.12 h and the dose excreted [11] was 0.03%. For the same molecule, the Kp at 2 h [12] was 2.88 and the Kp at 2 h [13] was 1.02.
